Assay results from different studies.
HSD11B2: 11-beta-hydroxysteroid dehydrogenase type 2 (HSD11B2, Homo sapiens, UniProt P80365)
FGFR3: Fibroblast growth factor receptor 3 (FGFR3, Homo sapiens, UniProt P22607)
CDK4: Cyclin-dependent kinase 4 (CDK4, Homo sapiens, UniProt P11802)

SMILES | target | test | conditions | quantity | value
C[C@]12CC[C@H]3[C@@H](CCC4=CC(=O)CC[C@@H]43)[C@@H]1CC[C@@H]2O | HSD11B2 | enzyme activity, inhibitor | 20 µM, lysate | inhibition | < 40%
CN1CC[C@@]2(C)c3cc(OC(=O)Nc4ccccc4)ccc3N(C)[C@@H]12 | Muscarinic acetylcholine receptor M2 (CHRM2, Homo sapiens, UniProt P08172) | ligand displacement, radioligand | 10 µM | inhibition | 7.6%
CCCCCCC(C)(C)c1cc(O)c2c(c1)OC(C)(C)C1CCC(=O)CC21 (stereo not shown) | HSD11B2 | enzyme activity, inhibitor | 20 µM, lysate | inhibition | < 40%
Nc1ncc(-c2nc(N3CCOCC3)nc(N3CCOCC3)n2)c(C(F)F)n1 | Ribosomal protein S6 kinase alpha-1, N-terminal kinase domain (RPS6KA1, Homo sapiens, UniProt Q15418) | binding, competition with immobilised ligand | 10 µM | remaining binding | 75%
C#Cc1n[nH]c2c(-c3cn([C@@H](C)c4ccccn4)c(=O)[nH]c3=O)cc(F)cc12 | FGFR3 | enzyme activity, inhibitor | 0.1 µM | inhibition | 2.9%
CCOC(=O)[C@H]1Cc2c(cc([N+](=O)[O-])cc2[N+](=O)[O-])[C@H](O)[C@]12C(=O)Nc1ccc(Br)cc12 | CDK4 | cell-free assay, inhibitor, TR-FRET | 1 µM | inhibition | 34.1%
Clc1cccc(-c2c[nH]c3nccc(N4CCOCC4)c23)c1 | Serine/threonine-protein kinase 3 (STK3, Homo sapiens, UniProt Q13188) | thermal stability, DSF | 20 µM | ΔTm | > 8 °C
Cc1nn(C)cc1-c1nc2c(N3CCN(Cc4ccc(Cl)cc4)CC3)c(Cl)cnc2[nH]1 | FGFR3 | binding, competition with immobilised ligand | 1 µM | remaining binding | 70%
CCOC(=O)[C@H]1Cc2c(cc([N+](=O)[O-])cc2[N+](=O)[O-])[C@H](O)[C@]12C(=O)Nc1cc(Br)ccc12 | CDK4 | cell-free assay, inhibitor, TR-FRET | 1 µM | inhibition | 32.9%
COc1ncccc1-c1cnn2ccc(N3CCN(C(=O)OC(C)C)CC3)nc12 | Serine/threonine-protein kinase DCLK1 (DCLK1, Homo sapiens, UniProt O15075) | binding, competition with immobilised ligand | 1 µM | remaining binding | 99%
